# Laboratory results: ChEMBL document CHEMBL4266027, “Cyanobufalins: Cardioactive Toxins from Cyanobacterial Blooms” (J Nat Prod, 2018)
# Experiments:
# BT-474 = assay: Cytotoxicity against human BT474 cells assessed as decrease in cell viability after 72 hrs by MTS assay; type: functional, cell-based; conditions: BT-474, 72 h
# In short: (§1)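 Cell proliferation assay using the MTS reagent. Compounds were tested as a dilution series, and EC50 values were derived from the concentration–response data.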
# SK-OV-3 = assay: Cytotoxicity against human SKOV3 cells assessed as decrease in cell viability after 72 hrs by MTS assay; type: functional, cell-based; conditions: SK-OV-3, 72 h; in short: as §1
# PANC-1 = assay: Cytotoxicity against human PANC1 cells assessed as decrease in cell viability after 72 hrs by MTS assay; type: functional, cell-based; conditions: PANC-1, 72 h; in short: as §1
# HCT-116 = assay: Cytotoxicity against human HCT116 cells assessed as decrease in cell viability after 72 hrs by MTS assay; type: functional, cell-based; conditions: HCT-116, 72 h; in short: as §1
# HepG2 = assay: Cytotoxicity against human HepG2 cells assessed as decrease in cell viability after 72 hrs by MTS assay; type: functional, cell-based; conditions: HepG2, 72 h; in short: as §1
# DU-145 = assay: Cytotoxicity against human DU145 cells assessed as decrease in cell viability after 72 hrs by MTS assay; type: functional, cell-based; conditions: DU-145, 72 h; in short: as §1
# HT-1080 = assay: Cytotoxicity against human HT1080 cells assessed as decrease in cell viability after 72 hrs by MTS assay; type: functional, cell-based; conditions: HT-1080, 72 h; in short: as §1
# MES-SA = assay: Cytotoxicity against human MESSA cells assessed as decrease in cell viability after 72 hrs by MTS assay; type: functional, cell-based; in short: as §1
# MES-SA/Dx5 = assay: Cytotoxicity against human MES-SA/Dx5 cells assessed as decrease in cell viability after 72 hrs by MTS assay; type: functional, cell-based; conditions: MES-SA/Dx5, 72 h; in short: as §1
# 786-0 = assay: Cytotoxicity against human 786-O cells assessed as decrease in cell viability after 72 hrs by MTS assay; type: functional, cell-based; conditions: 786-0, 72 h; in short: as §1
# Daudi = assay: Cytotoxicity against human Daudi cells assessed as decrease in cell viability after 72 hrs by MTS assay; type: functional, cell-based; in short: as §1
# THP-1 = assay: Cytotoxicity against human THP1 cells assessed as decrease in cell viability after 72 hrs by MTS assay; type: functional, cell-based; conditions: THP-1, 72 h; in short: as §1
# HeLa = assay: Cytotoxicity against human HeLa cells assessed as decrease in cell viability after 72 hrs by MTS assay; type: functional, cell-based; in short: as §1
# MCF7 = assay: Cytotoxicity against human MCF7 cells assessed as decrease in cell viability after 72 hrs by MTS assay; type: functional, cell-based; conditions: MCF7, 72 h; in short: as §1
# BXPC-3 = assay: Cytotoxicity against human BxPC3 cells assessed as decrease in cell viability after 72 hrs by MTS assay; type: functional, cell-based; conditions: BXPC-3, 72 h; in short: as §1
# LoVo = assay: Cytotoxicity against human LoVo cells assessed as decrease in cell viability after 72 hrs by MTS assay; type: functional, cell-based; in short: as §1
# [1] = Cytotoxicity against human LOX cells assessed as decrease in cell viability after 72 hrs by MTS assay; type: functional, cell-based; in short: as §1
# U-87 MG = assay: Cytotoxicity against human U87MG cells assessed as decrease in cell viability after 72 hrs by MTS assay; type: functional, cell-based, U-87MG ATCC; in short: as §1
# NCI-N87 = assay: Cytotoxicity against human NCI-N87 cells assessed as decrease in cell viability after 72 hrs by MTS assay; type: functional, cell-based; conditions: NCI-N87, 72 h; in short: as §1
# A549 = assay: Cytotoxicity against human A549 cells assessed as decrease in cell viability after 72 hrs by MTS assay; type: functional, cell-based; conditions: A549, 72 h; in short: as §1
# NCI-H1975 = assay: Cytotoxicity against human NCI-H1975 cells assessed as decrease in cell viability after 72 hrs by MTS assay; type: functional, cell-based; conditions: NCI-H1975, 72 h; in short: as §1
# MV4-11 = assay: Cytotoxicity against human MV411 cells assessed as decrease in cell viability after 72 hrs by MTS assay; type: functional, cell-based; conditions: MV4-11, 72 h; in short: as §1
# MDA-MB-468 = assay: Cytotoxicity against human MDA-MB-468 cells assessed as decrease in cell viability after 72 hrs by MTS assay; type: functional, cell-based; conditions: MDA-MB-468, 72 h; in short: as §1
# HUVEC = assay: Cytotoxicity against human HUVEC cells assessed as decrease in cell viability after 72 hrs by MTS assay; type: cell-based; in short: as §1
# MRC5 = assay: Cytotoxicity against human MRC5 cells assessed as decrease in cell viability after 72 hrs by MTS assay; type: cell-based; conditions: MRC5, 72 h; in short: as §1
# H22 = assay: Cytotoxicity against mouse H22 cells assessed as decrease in cell viability after 72 hrs by MTS assay; type: functional, cell-based; conditions: H22, 72 h; in short: as §1
# CCRF S-180 = assay: Cytotoxicity against mouse S180 cells assessed as decrease in cell viability after 72 hrs by MTS assay; type: functional, cell-based; conditions: CCRF S-180, 72 h; in short: as §1
# Cardiac muscle cell [2] = assay: Toxicity in human inducible pluripotent stem cell derived cardiomyocytes assessed as change in beating amplitude at 0.32 nM after 8 mins; type: cell-based; conditions: 0.00032 µM
# In short: (§2)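 Human iPSC-derived cardiomyocytes (Cor.4U) were grown to stable beating cultures and monitored by impedance in real time with 20 s recordings. Compounds were given as a dilution series from 0.32 nM to 5 μM, dosed twice 24 h apart, with monitoring over 48 h. Beating amplitude was taken from each negative peak to the following positive peak and reported as % change.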
# Cardiac muscle cell [3] = assay: Toxicity in human inducible pluripotent stem cell derived cardiomyocytes assessed as change in beating amplitude at 0.32 nM after 33 mins; type: cell-based; conditions: 0.55 h, 0.00032 µM; in short: as §2
# Cardiac muscle cell [4] = assay: Toxicity in human inducible pluripotent stem cell derived cardiomyocytes assessed as change in beating amplitude at 0.32 nM after 66 mins; type: cell-based; conditions: 1.1 h, 0.00032 µM; in short: as §2
# Cardiac muscle cell [5] = assay: Toxicity in human inducible pluripotent stem cell derived cardiomyocytes assessed as change in beating amplitude at 0.32 nM after 4 hrs; type: cell-based; conditions: 0.00032 µM; in short: as §2
# Cardiac muscle cell [6] = assay: Toxicity in human inducible pluripotent stem cell derived cardiomyocytes assessed as change in beating amplitude at 0.32 nM after 12 hrs; type: cell-based; conditions: 0.00032 µM; in short: as §2
# Cardiac muscle cell [7] = assay: Toxicity in human inducible pluripotent stem cell derived cardiomyocytes assessed as change in beating amplitude at 0.32 nM after 24 hrs; type: cell-based; conditions: 0.00032 µM; in short: as §2
# Cardiac muscle cell [8] = assay: Toxicity in human inducible pluripotent stem cell derived cardiomyocytes assessed as change in beating amplitude at 0.32 nM after 36 hrs; type: cell-based; conditions: 0.00032 µM; in short: as §2
# Cardiac muscle cell [9] = assay: Toxicity in human inducible pluripotent stem cell derived cardiomyocytes assessed as change in beating amplitude at 0.32 nM after 48 hrs; type: cell-based; conditions: 0.00032 µM; in short: as §2
# Cardiac muscle cell [10] = assay: Toxicity in human inducible pluripotent stem cell derived cardiomyocytes assessed as change in beating amplitude at 1.6 nM after 33 mins; type: cell-based; conditions: 0.55 h, 0.0016 µM; in short: as §2
# Cardiac muscle cell [11] = assay: Toxicity in human inducible pluripotent stem cell derived cardiomyocytes assessed as change in beating amplitude at 1.6 nM after 66 mins; type: cell-based; conditions: 1.1 h, 0.0016 µM; in short: as §2
# Cardiac muscle cell [12] = assay: Toxicity in human inducible pluripotent stem cell derived cardiomyocytes assessed as change in beating amplitude at 1.6 nM after 4 hrs; type: cell-based; conditions: 0.0016 µM; in short: as §2
# Cardiac muscle cell [13] = assay: Toxicity in human inducible pluripotent stem cell derived cardiomyocytes assessed as change in beating amplitude at 1.6 nM after 12 hrs; type: cell-based; conditions: 0.0016 µM; in short: as §2
# Cardiac muscle cell [14] = assay: Toxicity in human inducible pluripotent stem cell derived cardiomyocytes assessed as change in beating amplitude at 1.6 nM after 24 hrs; type: cell-based; conditions: 0.0016 µM; in short: as §2
# Cardiac muscle cell [15] = assay: Toxicity in human inducible pluripotent stem cell derived cardiomyocytes assessed as change in beating amplitude at 1.6 nM after 36 hrs; type: cell-based; conditions: 0.0016 µM; in short: as §2
# Cardiac muscle cell [16] = assay: Toxicity in human inducible pluripotent stem cell derived cardiomyocytes assessed as change in beating amplitude at 1.6 nM after 48 hrs; type: cell-based; conditions: 0.0016 µM; in short: as §2
# Cardiac muscle cell [17] = assay: Toxicity in human inducible pluripotent stem cell derived cardiomyocytes assessed as change in beating amplitude at 8 nM after 33 mins; type: cell-based; conditions: 0.55 h, 0.008 µM; in short: as §2
# Cardiac muscle cell [18] = assay: Toxicity in human inducible pluripotent stem cell derived cardiomyocytes assessed as change in beating amplitude at 8 nM after 66 mins; type: cell-based; conditions: 1.1 h, 0.008 µM
# In short: (§3)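 Cor.4U hiPSC-derived cardiomyocytes grown to stable beating cultures, then monitored by impedance in RTCA Cardio plates with 20 s recordings. Compounds tested as a dilution series from 0.32 nM to 5 μM, dosed twice 24 h apart, followed over 48 h. Beating amplitude is taken from each negative peak to the next positive peak and reported as percent change.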
# Cardiac muscle cell [19] = assay: Toxicity in human inducible pluripotent stem cell derived cardiomyocytes assessed as change in beating amplitude at 8 nM after 4 hrs; type: cell-based; conditions: 0.008 µM; in short: as §3
# Cardiac muscle cell [20] = assay: Toxicity in human inducible pluripotent stem cell derived cardiomyocytes assessed as change in beating amplitude at 8 nM after 12 hrs; type: cell-based; conditions: 0.008 µM; in short: as §2
# Cardiac muscle cell [21] = assay: Toxicity in human inducible pluripotent stem cell derived cardiomyocytes assessed as change in beating amplitude at 8 nM after 24 hrs; type: cell-based; conditions: 0.008 µM; in short: as §2
# Cardiac muscle cell [22] = assay: Toxicity in human inducible pluripotent stem cell derived cardiomyocytes assessed as change in beating amplitude at 40 nM after 33 mins; type: cell-based; conditions: 0.55 h, 0.04 µM; in short: as §2
# Cardiac muscle cell [23] = assay: Toxicity in human inducible pluripotent stem cell derived cardiomyocytes assessed as change in beating amplitude at 40 nM after 66 mins; type: cell-based; conditions: 1.1 h, 0.04 µM; in short: as §2
# Cardiac muscle cell [24] = assay: Toxicity in human inducible pluripotent stem cell derived cardiomyocytes assessed as change in beating amplitude at 1.6 nM after 8 mins; type: cell-based; conditions: 0.0016 µM; in short: as §2
# Cardiac muscle cell [25] = assay: Toxicity in human inducible pluripotent stem cell derived cardiomyocytes assessed as change in beating amplitude at 8 nM after 8 mins; type: cell-based; conditions: 0.008 µM; in short: as §3
# Cardiac muscle cell [26] = assay: Toxicity in human inducible pluripotent stem cell derived cardiomyocytes assessed as change in beating amplitude at 40 nM after 8 mins; type: cell-based; conditions: 0.04 µM; in short: as §2
# Cardiac muscle cell [27] = assay: Toxicity in human inducible pluripotent stem cell derived cardiomyocytes assessed as increase in beating amplitude at >= 40 nM up to 48 hrs; type: cell-based; in short: as §3
# Cardiac muscle cell [28] = assay: Toxicity in human inducible pluripotent stem cell derived cardiomyocytes assessed as increase in beating amplitude at 8 nM up to 48 hrs; type: cell-based; conditions: 0.008 µM; in short: as §3
smiles,measurement,setting,value
CC1(C)[C@@H](OC(N)=O)C=C[C@]2(C=O)[C@H]3CC[C@]4(C)[C@@H](c5ccc(=O)oc5)[C@@H](Cl)C[C@]4(O)C3=CC[C@@H]12,EC50,BT-474,3.7 nM
same,EC50,SK-OV-3,6 nM
same,EC50,PANC-1,2.1 nM
same,EC50,HCT-116,6 nM
same,EC50,HepG2,5.8 nM
same,EC50,DU-145,5.2 nM
same,EC50,HT-1080,5.4 nM
same,EC50,MES-SA,6.8 nM
same,EC50,MES-SA/Dx5,5.8 nM
same,EC50,786-0,2.3 nM
same,EC50,Daudi,3.3 nM
same,EC50,THP-1,4.3 nM
same,EC50,HeLa,4.7 nM
same,EC50,MCF7,15 nM
same,EC50,BXPC-3,5.7 nM
same,EC50,LoVo,5.6 nM
same,EC50,[1],3.7 nM
same,EC50,U-87 MG,5.7 nM
same,EC50,NCI-N87,5.8 nM
same,EC50,A549,3.7 nM
same,EC50,NCI-H1975,3.1 nM
same,EC50,MV4-11,6.3 nM
same,EC50,MDA-MB-468,7 nM
same,EC50,HUVEC,9.7 nM
same,EC50,MRC5,2.4 nM
same,EC50,H22,4600 nM
same,EC50,CCRF S-180,> 20000 nM
same,Activity,Cardiac muscle cell [2],-2.7%
same,Activity,Cardiac muscle cell [3],0.7%
same,Activity,Cardiac muscle cell [4],-1.9%
same,Activity,Cardiac muscle cell [5],19%
same,Activity,Cardiac muscle cell [6],23%
same,Activity,Cardiac muscle cell [7],30%
same,Activity,Cardiac muscle cell [8],57%
same,Activity,Cardiac muscle cell [9],30%
same,Activity,Cardiac muscle cell [10],-2.1%
same,Activity,Cardiac muscle cell [11],2.6%
same,Activity,Cardiac muscle cell [12],9.7%
same,Activity,Cardiac muscle cell [13],3.3%
same,Activity,Cardiac muscle cell [14],2.8%
same,Activity,Cardiac muscle cell [15],11%
same,Activity,Cardiac muscle cell [16],-20%
same,Activity,Cardiac muscle cell [17],7.5%
same,Activity,Cardiac muscle cell [18],14%
same,Activity,Cardiac muscle cell [19],-19%
same,Activity,Cardiac muscle cell [20],-18%
same,Activity,Cardiac muscle cell [21],-59%
same,Activity,Cardiac muscle cell [22],13%
same,Activity,Cardiac muscle cell [23],-94%
same,Activity,Cardiac muscle cell [24],-1.9%
same,Activity,Cardiac muscle cell [25],3.9%
same,Activity,Cardiac muscle cell [26],2.6%
same,Activity,Cardiac muscle cell [27],Toxic
same,Activity,Cardiac muscle cell [28],Toxic
